Published values gathered from unrelated publications.
Compare with care: the assays were run in different laboratories.
Target: Casein kinase I isoform alpha-like (CSNK1A1L, Homo sapiens, UniProt Q8N752)
One construct used (Q8N752 1-337): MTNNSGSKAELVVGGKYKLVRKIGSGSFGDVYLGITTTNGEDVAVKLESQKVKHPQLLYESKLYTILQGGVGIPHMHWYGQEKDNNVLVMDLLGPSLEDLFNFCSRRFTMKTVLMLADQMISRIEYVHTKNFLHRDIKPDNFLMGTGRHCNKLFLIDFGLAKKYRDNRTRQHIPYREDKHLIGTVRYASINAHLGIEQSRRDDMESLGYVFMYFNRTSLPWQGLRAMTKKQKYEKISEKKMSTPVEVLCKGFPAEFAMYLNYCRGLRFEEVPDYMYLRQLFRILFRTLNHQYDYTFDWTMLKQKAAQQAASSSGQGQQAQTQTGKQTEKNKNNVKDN

With `N[C@@H]1CCN(c2nccc(-c3cnn4ncccc34)n2)C1` the remaining binding was 100% (binding; 1 µM).
The remaining binding of `CNC(=O)Nc1ccc2c(c1)CC[C@@]21OC(=O)N(CC(=O)N(Cc2ccc(F)cc2)[C@@H](C)C(F)(F)F)C1=O` is reported as 88% (cell-free assay, competition with immobilised ligand; 1 µM).
For `O=C(c1ccc(Nc2nccc(-c3cc4ccccc4s3)n2)cc1)N1CCC(N2CCCC2)CC1`, the remaining binding was 98% (binding, competition with immobilised ligand; 1 µM).
`CN(C)C(=O)Cn1cc(-c2nc([C@@](C)(c3ccc(-c4cnc(N)nc4)cc3)C3CC3)no2)cn1` has a remaining binding of 100% (cell-free assay, competition with immobilised ligand; 1 µM).
The remaining binding of `CC1CCCN1c1nccc(-c2cnn3ncccc23)n1` (stereo not drawn) is reported as 100% (binding; 1 µM).
For `CNCc1ccccc1-c1csc([C@@H](C)Nc2nc(C)nc3cc(OC)c(OC)cc23)c1`, the remaining binding was 100% (cell-free assay, competition with immobilised ligand; 1 µM).
`C[C@@H]1CCN(c2nccc(-c3cnn4ncccc34)n2)C1` has a remaining binding of 81% (binding; 1 µM).
`FC(F)(F)Oc1cccc(-c2cnc3ccc(-c4ccncc4)nn23)c1` gave a remaining binding of 90% (cell-free assay, competition with immobilised ligand; 5 µM).
With `O=C(Nc1c[nH]nc1C(=O)NC1CCNCC1)c1cc(F)cc(F)c1` the remaining binding was 84% (binding, competition with immobilised ligand; 1 µM).
The remaining binding of `COc1ncc2cc3ccccc3nc2c1C#N` is reported as 100% (cell-free assay, competition with immobilised ligand; 5 µM).
`O=C(NCCCN1CCOCC1)c1ccc(Nc2ncc(Cl)c(-c3ccc(Cl)s3)n2)cc1` has a remaining binding of 100% (binding, competition with immobilised ligand; 1 µM).
With `CN(C)c1ncc(F)c(-c2cnn3ncccc23)n1` the remaining binding was 100% (binding; 1 µM).
The remaining binding of `CC(C)CC(=O)N1CCc2nc(-c3ccc(Br)cc3)nc(N(C)Cc3ccccc3)c2C1` is reported as 100% (cell-free assay, competition with immobilised ligand; 0.1 µM).
`O=C(c1ccc(Nc2ncc(Cl)c(-c3cc4ccccc4s3)n2)cc1)N1CCC(N2CCCC2)CC1` gave a remaining binding of 100% (binding, competition with immobilised ligand; 1 µM).
`CN(c1nccc(-c2cnn3ncccc23)n1)C1CC1` has a remaining binding of 100% (binding; 1 µM).
`CCN1CCN(Cc2ccc(C(=O)Nc3ccc(C)c(Oc4ccc5c(c4)CC(=O)N5)c3)cc2C(F)(F)F)CC1` has a remaining binding of 100% (binding, competition with immobilised ligand; 1 µM).
With `COc1ccnn2ncc(-c3ccnc(N(C)C)n3)c12` the remaining binding was 91% (binding; 1 µM).
With `COc1ccc2c(c1)O[C@H](c1ccc(OC)c(OC)c1)C[C@@H]2NC(=O)C1(c2ccc3c(c2)OC(F)(F)O3)CC1` the remaining binding was 100% (cell-free assay, competition with immobilised ligand; 1 µM).
With `CNC(=O)[C@@H]1CC[C@@H](n2c(-c3ccc4cnccc4c3)nc3ccc(C(=O)NCc4cccc(C(N)=O)c4)cc32)C1` the remaining binding was 100% (binding, competition with immobilised ligand; 1 µM).
For `Cc1nccc(COC(=O)N2C[C@@H]3[C@@H](CNC(=O)c4ccc5[nH]nnc5c4)[C@@H]3C2)n1`, the remaining binding was 100% (cell-free assay, competition with immobilised ligand; 1 µM).
`COc1cnc(Nc2cccc(S(N)(=O)=O)c2)nc1N1CCN(c2ccccc2)C(=O)C1` has a remaining binding of 100% (binding, competition with immobilised ligand; 1 µM).
